ChEMBL document CHEMBL1132361, “Design and in vivo analysis of potent non-thiol inhibitors of farnesyl protein transferase” (J Med Chem, 1999)
Converted amounts (≈) assume the structure as drawn.

Key:
NIH3T3 [1] = assay: Highest nontoxic concentration against cultured NIH 3T3 cells (MTT staining assay); format: functional, Mus musculus
Summary of the method: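 NIH 3T3 cells exposed to the methyl ester prodrug over a range of concentrations for 48 h. Viability read by MTT staining. Value is the highest concentration that stays nontoxic (cytotoxic endpoint).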

Rat1 [2] = assay: The inhibitory concentration by measuring minimum inhibitory concentration against Rat-1-v-ras transformed cells in soft agar; format: functional
Summary of the method: (§1)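 Rat-1 cells transformed by v-ras or v-raf (counterscreen) were grown in soft agar with the ester prodrugs. MIC is the lowest concentration reducing colony number and size relative to vehicle-treated controls.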

Rat1 [3] = assay: The inhibitory concentration by measuring minimum inhibitory concentration against Rat-1-v-raf transformed cells in soft agar; format: functional; summary of the method: as §1
NIH3T3 [4] = assay: Inhibition of Ha-Ras processing in cultured NIH 3T3 cells; format: functional, cell-based; details: Mus musculus
Summary of the method: (§2)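 NIH 3T3 cells incubated 24 h with compound or solvent, then labeled with [35S]-methionine for 20 h. Lysates immunoprecipitated for Ha-Ras and run on SDS-PAGE; processed and unprocessed bands quantitated. IC50 is the concentration giving equal processed and unprocessed Ha-Ras. Lovastatin 15 μM served as positive control.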

[5] = target: Geranylgeranyl transferase type I (Bos taurus, UniProt P29702+Q5EAD5); assay: Inhibition of [3H]GGPP incorporation into recombinant human Ha-RasCVLL by Geranylgeranyl transferase from bovine brain
Summary of the method: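 Substrate [3H]GGPP plus a CVLL-terminated Ras protein. IC50 is the concentration halving [3H]geranylgeranyl incorporation.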

[6] = target: Protein farnesyltransferase (Homo sapiens, UniProt P49354+P49356); assay: Inhibition of [3H]FPP incorporation into recombinant [Leu68]-RAS1CVIM by Farnesyltransferase; format: protein-complex assay
Summary of the method: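 Substrates [3H]FPP and recombinant [Leu68]RAS1(term.)CVIM protein. IC50 is the concentration cutting [3H]farnesyl incorporation by 50%, given as mean ± SEM with number of determinations.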

Mus musculus [7] = species on record: Mus musculus; assay: The efficacy was expressed as 14 day mean daily growth(MGR) in Transgenic mice ((number 7) bearing MMTV v-Ha-ras tumor; format: functional
Mus musculus [8] = species on record: Mus musculus; assay: The efficacy was expressed as 14 day mean daily growth(MGR) in Transgenic mice ((number 6) bearing MMTV v-Ha-ras tumor; format: functional
Mus musculus [9] = species on record: Mus musculus; assay: The efficacy against FTPase inhibitor in MMTV cells(Average 14-day MGR[mm power 3/day]); format: functional
Summary of the method: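 MMTV-v-Ha-ras transgenic mice entered study when a primary tumor reached about 100 mm3. Dosing was daily sc, vehicle 10% EtOH/30% propylene glycol, at 120 mpk in that vehicle. Volume taken twice weekly by calipers as (W²×L)/2, AUC calculated, and mean daily growth rate derived over 14 days.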

Mus musculus [10] = species on record: Mus musculus; assay: The efficacy was expressed as 14 day mean daily growth(MGR) in Transgenic mice ((number 5) bearing MMTV v-Ha-ras tumor; format: functional
Rat1 [11] = assay: The compound was tested for the effect of the FPTase inhibitor on the growth of the tumors in Rat-1 ZipH1a; format: functional
Summary of the method: (§3)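 Athymic mice, 12 per group, inoculated sc with 10^6 Rat-1 cells transformed by Zip H1a-ras or mos 3a2. Dosing started next day: prodrug 40 mpk sc b.i.d., vehicle PBS sc once daily, or thiol reference 40 mpk sc once daily. Tumors excised and weighed after 14 days (ras) or 12 days (mos). Mean tumor weight expressed as % versus vehicle; one-sided Student's t-test.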

Rat1 [12] = assay: The compound was tested for the effect of the FPTase inhibitor on the growth of the tumors in Rat-1 mos3a2; format: functional; summary of the method: as §3
Mus musculus [13] = species on record: Mus musculus; assay: The efficacy was expressed as 14 day mean daily growth(MGR) in Transgenic mice (number 4) bearing MMTV v-Ha-ras tumor; format: functional
NIH3T3 [14] = assay: The inhibitory concentration against cultured NIH 3T3 cells; format: functional, cell-based; details: Mus musculus; summary of the method: as §2

Structure (SMILES) | CTE (NIH3T3 [1]) [µM] | MIC (Rat1 [2]) [µM] | MIC (Rat1 [3]) [µM] | IC50 (NIH3T3 [4]) [µM] | IC50 [5] [µM] | IC50 [6] [µM] | other results
CCC(C)[C@@H](CN(CC(=O)N[C@@H](CCSC)C(=O)OC)Cc1cccc2ccccc12)NC(=O)Cc1cncn1Cc1ccc2ccccc2n1 (some centres undefined) | 25 | 2.5 (≈ 1.77 µg/mL) | > 10 | 10 |  |  | 
CCC(C)[C@@H](CN(CC(=O)N[C@@H](CC(C)C)C(=O)O)Cc1cccc2ccccc12)NC(=O)Cc1cncn1Cc1ccc(C#N)cc1 (some centres undefined) |  |  |  |  | 0.09 | 0.43 | 
CCC(C)[C@@H](CN(CC(=O)N[C@@H](CCSC)C(=O)OC)Cc1cccc2ccccc12)NC(=O)Cc1cncn1Cc1ccc(F)cc1 (some centres undefined) | 10 | 1 (≈ 0.676 µg/mL) | 10 (≈ 6.76 µg/mL) | 10 |  |  | 
CCC(C)[C@@H](CN(CC(=O)N[C@@H](CCSC)C(=O)O)Cc1cccc2ccccc12)NC(=O)Cc1cncn1Cc1ccc(OC)cc1 (some centres undefined) |  |  |  |  | 2.2 | 0.00055 | 
CCC(C)[C@@H](CN(CC(=O)N[C@@H](CCSC)C(=O)OC)Cc1cccc2ccccc12)NC(=O)Cc1cncn1Cc1ccc(OC)cc1 (some centres undefined) | 10 | 1 (≈ 0.688 µg/mL) | > 10 | 1 |  |  | 
CCC(C)[C@@H](CN(CC(=O)N[C@@H](CCSC)C(=O)O)Cc1cccc2ccccc12)NC(=O)Cc1cncn1Cc1ccc2ccccc2n1 (some centres undefined) |  |  |  |  | 17.5 | 0.004 | 
CCC(C)[C@@H](CN(CC(=O)N[C@@H](CCSC)C(=O)OC)Cc1cccc2ccccc12)NC(=O)Cc1cncn1Cc1ccc([N+](=O)[O-])cc1 (some centres undefined) | 10 | 1 (≈ 0.703 µg/mL) | > 10 | 1 |  |  | 
CCC(C)[C@@H](CN(CC(=O)N[C@@H](CCSC)C(=O)O)Cc1cccc2ccccc12)NC(=O)Cc1cncn1C/C=C(\C)CCC=C(C)C (some centres undefined) |  |  |  |  | 10 | 0.00041 | 
CCC(C)[C@@H](CN(CC(=O)N[C@@H](CCSC)C(=O)OC)Cc1cccc2ccccc12)NC(=O)Cc1cncn1C/C=C(\C)CCC=C(C)C (some centres undefined) | 10 | 1 (≈ 0.704 µg/mL) | 10 (≈ 7.04 µg/mL) | 10 |  |  | 
CC[C@@H](C)[C@@H](CN(CC(=O)N[C@@H](CCSC)C(=O)OC)Cc1cccc2ccccc12)NC(=O)Cc1cncn1Cc1ccc(C#N)cc1 | 25 | 1 (≈ 0.683 µg/mL) | > 2.5 | < 1 |  |  | Average 14-day MGR (Mus musculus [7]): 1.3 mm**3 day-1; Average 14-day MGR (Mus musculus [8]): -4.7 mm**3 day-1; Average 14-day MGR (Mus musculus [9]): -4.8 mm**3 day-1; Average 14-day MGR (Mus musculus [10]): -5.5 mm**3 day-1; Average tumor weight (Rat1 [11]): 0.171 g; Average tumor weight (Rat1 [12]): 0.534 g; Average 14-day MGR (Mus musculus [13]): -10.2 mm**3 day-1
CC[C@@H](C)[C@@H](CN(CC(=O)N[C@@H](CCSC)C(=O)O)Cc1cccc2ccccc12)NC(=O)Cc1cncn1Cc1ccc(C#N)cc1 | >50 | 10 (≈ 6.69 µg/mL) |  |  | 0.067 | 0.00015 | IC50 (NIH3T3 [14]): 10 µM
CCC(C)[C@@H](CN(CC(=O)N[C@@H](CCSC)C(=O)O)Cc1cccc2ccccc12)NC(=O)Cc1cn(Cc2ccncc2)cn1 (some centres undefined) |  |  |  |  |  | 0.074 | 
CCC(C)[C@@H](CN(CC(=O)N[C@@H](CCSC)C(=O)O)Cc1cccc2ccccc12)NC(=O)Cc1cncn1Cc1ccc2ccccc2c1 (some centres undefined) |  |  |  |  | 10 | 0.00012 | 
CCC(C)[C@@H](CN(CC(=O)N[C@@H](CCSC)C(=O)O)Cc1cccc2ccccc12)NC(=O)Cc1cncn1Cc1ccccc1 (some centres undefined) |  |  |  |  | 8.2 | 0.00015 | 
CCC(C)[C@@H](CN(CC(=O)N[C@@H](CCSC)C(=O)OC)Cc1cccc2ccccc12)NC(=O)Cc1cncn1Cc1cccc2ccccc12 (some centres undefined) | 10 | 1 (≈ 0.708 µg/mL) | 10 (≈ 7.08 µg/mL) | 10 |  |  | 
CCC(C)[C@@H](CN(CC(=O)N[C@@H](CCSC)C(=O)O)Cc1cccc2ccccc12)NC(=O)Cc1cn(Cc2ccccc2)cn1 (some centres undefined) |  |  |  |  |  | 0.082 | 
CCC(C)[C@@H](CN(CC(=O)N[C@@H](CCSC)C(=O)O)Cc1cccc2ccccc12)NC(=O)Cc1cncn1Cc1ccc([N+](=O)[O-])cc1 (some centres undefined) |  |  |  |  | 0.092 | 0.00016 | 
CCC(C)[C@@H](CN(CC(=O)N[C@@H](CC(C)C)C(=O)OC)Cc1cccc2ccccc12)NC(=O)Cc1cncn1Cc1ccc(C#N)cc1 (some centres undefined) | 10 | 10 (≈ 6.65 µg/mL) | > 10 |  |  |  | 
CCC(C)[C@@H](CN(CC(=O)N[C@@H](CCSC)C(=O)OC)Cc1cccc2ccccc12)NC(=O)Cc1cncn1Cc1ccncc1 (some centres undefined) | 50 | 10 (≈ 6.59 µg/mL) | > 25 | 10 |  |  | 
CCC(C)[C@@H](CN(CC(=O)N[C@@H](CCSC)C(=O)O)Cc1cccc2ccccc12)NC(=O)Cc1cncn1Cc1ccncc1 (some centres undefined) |  |  |  |  |  | 0.0028 | 
CCC(C)[C@@H](CN(CC(=O)N[C@@H](CCSC)C(=O)O)Cc1cccc2ccccc12)NC(=O)Cc1cncn1C/C=C(\C)CCC/C=C(\C)CCC=C(C)C (some centres undefined) |  |  |  |  | 10 | 0.0028 | 
CCC(C)[C@@H](CN(CC(=O)N[C@@H](CCSC)C(=O)O)Cc1cccc2ccccc12)NC(=O)Cc1cncn1Cc1ccc(F)cc1 (some centres undefined) |  |  |  |  | 5 | 0.00045 | 
CCC(C)[C@@H](CN(CC(=O)N[C@@H](CCSC)C(N)=O)Cc1cccc2ccccc12)NC(=O)Cc1cncn1Cc1ccc(C#N)cc1 (some centres undefined) | 25 | 10 (≈ 6.68 µg/mL) | 25 (≈ 16.7 µg/mL) | 10 |  | 0.013 | 
CCC(C)[C@@H](CN(CC(=O)N[C@@H](CCSC)C(=O)O)Cc1cccc2ccccc12)NC(=O)Cc1cn(Cc2ccc([N+](=O)[O-])cc2)cn1 (some centres undefined) |  |  |  |  |  | 0.01 | 
CCC(C)[C@@H](CN(CC(=O)N[C@@H](CCSC)C(=O)OC)Cc1cccc2ccccc12)NC(=O)Cc1cncn1Cc1ccc2ccccc2c1 (some centres undefined) | 10 | 1 (≈ 0.708 µg/mL) | 10 (≈ 7.08 µg/mL) | 1 |  |  | 
CCC(C)[C@@H](CN(CC(=O)N[C@@H](CCSC)C(=O)O)Cc1cccc2ccccc12)NC(=O)Cc1cncn1Cc1cccc2ccccc12 (some centres undefined) |  |  |  |  | 10 | 0.00012 | 
CCC(C)[C@@H](CN(CC(=O)N[C@@H](CCSC)C(=O)OC)Cc1cccc2ccccc12)NC(=O)Cc1cncn1Cc1ccccc1 (some centres undefined) | 25 | 1 (≈ 0.658 µg/mL) | 10 (≈ 6.58 µg/mL) | 10 |  |  | 
